In ChEMBL document CHEMBL4725354 (J Med Chem, 2020):
Active and inactive are the calls of the source. The rule behind the calls is not given here.

How the values were obtained:
[1] = Effect on total ABCG2 in MDCK2 cells at 0.5 uM after 4 to 7 days by Western blot analysis; format: ADME, cell-based, Canis lupus familiaris; details: dog, mdck-ii, time 4-7 day
How it was run: (§1)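 ABCG2-GFP MDCK II cells seeded in T25 flasks (86,000 for 4 days, 17,200 for 7 days). Exposed to modulator (10 nM) and/or SN-38 (0.5 µM) for 4 or 7 days. 15 µg protein run on stain-free 10% SDS-PAGE and transferred to PVDF. Probed with BXP-21 (1:200, overnight, 4 °C) and HRP secondary, ECL detection. Bands normalised to total protein and to the untreated control; one-sample t-test.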

[2] = Up regulation of ABCG2 in MDCK2 cells at 0.5 uM after 4 days by Western blot analysis; format: functional, Canis lupus familiaris, MDCK-II; details: time 4 day; how it was run: as §1
[3] = test system: MDCK-II; assay: Cytotoxicity against MDCK2 cells over expressing human ABCG2 assessed as reduction in cell viability at 0.5 uM by after 3 days by MTT assay; format: functional, cell-based; details: Canis lupus familiaris, time 3.0 day
[4] = Up regulation of ABCG2 in MDCK2 cells at 0.5 uM after 7 days by Western blot analysis; format: functional, Canis lupus familiaris, MDCK-II; details: time 7 day; how it was run: as §1
[5] = Growth inhibition of MDCK2 cells after 72 hrs by MTT assay; format: cell-based, Canis lupus familiaris, MDCK-II; details: dog
How it was run: (§2)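 MTT viability assay. Compound dilutions in culture medium (3.2 to 1000 µM as prepared). About 2,000 cells per well, 72 h at 37 °C, 5% CO2. Culture medium set as 100% and 10% DMSO as 0% viability. MTT added for 1 h, formazan dissolved in DMSO, absorbance read at 570 nm with 690 nm background. GI50 from nonlinear regression of absorbance vs log concentration; at least three independent experiments, duplicates, mean ± SEM.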

[6] = target: T1, Broad substrate specificity ATP-binding cassette transporter ABCG2 (Homo sapiens, UniProt Q9UNQ0); assay: Inhibition of human ABCG2 expressed in MDCK2 cells co-expressing GFP preincubated for 15 mins followed by pheophorbideA addition and measured after 2 hrs by flow cytometric analysis; format: cell-based, MDCK-II
T1 sequence (Q9UNQ0 whole entry): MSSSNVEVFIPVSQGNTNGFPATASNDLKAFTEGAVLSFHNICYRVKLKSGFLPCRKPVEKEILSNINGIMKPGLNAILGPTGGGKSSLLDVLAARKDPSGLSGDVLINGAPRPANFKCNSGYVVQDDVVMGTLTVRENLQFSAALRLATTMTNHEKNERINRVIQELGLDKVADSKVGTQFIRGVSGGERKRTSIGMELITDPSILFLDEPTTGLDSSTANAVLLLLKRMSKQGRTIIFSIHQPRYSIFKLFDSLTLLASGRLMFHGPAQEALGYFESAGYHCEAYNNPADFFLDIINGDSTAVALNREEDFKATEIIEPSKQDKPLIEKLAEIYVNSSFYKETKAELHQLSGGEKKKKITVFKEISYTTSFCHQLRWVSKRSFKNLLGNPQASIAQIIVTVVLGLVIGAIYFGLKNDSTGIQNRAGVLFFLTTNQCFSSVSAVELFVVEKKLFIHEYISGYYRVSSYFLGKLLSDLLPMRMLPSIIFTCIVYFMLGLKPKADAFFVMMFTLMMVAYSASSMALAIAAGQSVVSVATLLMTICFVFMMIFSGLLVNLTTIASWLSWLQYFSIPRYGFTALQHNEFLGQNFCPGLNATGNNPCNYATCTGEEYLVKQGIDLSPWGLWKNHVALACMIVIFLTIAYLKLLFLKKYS
How it was run: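 Pheophorbide A added to 0.5 µM final and incubated 2 h. Read by flow cytometry (ex 488, em 695/50 nm); GFP expression checked at 525/30 nm. IC50 from 3- or 4-parameter logistic fit.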

[7] = target: T2, ATP-dependent translocase ABCB1 (Homo sapiens, UniProt P08183); assay: Inhibition of human ABCB1 expressed in A2780/ADR cells preincubated for 30 mins followed by calcein AM addition and measured every 60 secs for 60 mins by fluorescence assay; format: cell-based
How it was run: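 ABCB1 in A2780/ADR cells (kept resistant by one passage in 1 µM doxorubicin every 10 passages). 30,000 cells per well in Krebs-HEPES buffer, preincubated 30 min at 37 °C with inhibitor. Calcein AM added from a 3.125 µM solution. Fluorescence (ex 485, em 520 nm) read every 60 s for 60 min. Initial linear slopes vs log concentration fitted to give IC50.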

[8] = target: T3, ABCG2 (Homo sapiens, UniProt Q9UNQ0); assay: Inhibition of human ABCG2 expressed in MDCK2 cells co-expressing GFP preincubated for 30 mins followed by Hoechst 33342 addition and measured every 60 sec for 120 mins by fluorescence assay relative to control; format: cell-based, MDCK-II; details: probe Hoechst 33342, read-out: Imax
T3 sequence (Q9UNQ0 whole entry): T1 sequence (Q9UNQ0 whole entry)
How it was run: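 MDCK II cells transfected with human ABCG2 cDNA C-terminally fused to GFP. Steady-state means vs log concentration fitted by 3- or 4-parameter logistic to give IC50.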

[9] = test system: MDCK-II; assay: Cytotoxicity against MDCK2 cells assessed as reduction in cell viability at 10 uM after 72 hrs by MTT assay; format: cell-based, Canis lupus familiaris; details: dog
How it was run: (§3)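 Single-concentration screen at 10 µM in MDCK II BCRP and parental MDCK II cells. MTT assay, 72 h at 37 °C, 5% CO2. Viability referenced to culture medium (100%) and 10% DMSO (0%). Mean ± SEM of at least three independent experiments with duplicates.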

[10] = test system: ABCG2; assay: Therapeutic ratio of GI50 for Growth inhibition of MDCK2 cells over expressing human ABCG2 to IC50 for inhibition of human ABCG2 expressed in MDCK2 cells co-expressing GFP preincubated for 30 mins followed by Hoechst 33342 addition and measured every 60 sec for 120 mins by fluorescence assay; format: toxicity, cell-based; details: dog, MDCK2 cells overexpressing human ABCG2, probe Hoechst 33342; read-out: TI
[11] = target: T2, ATP-dependent translocase ABCB1; assay: Inhibition of human ABCB1-mediated multidrug resistance in human A2780/ADR cells assessed as potentiation of doxorubicin-induced cytotoxicity by measuring half maximal reversal concentration after 72 hrs by MTT assay; format: cell-based
[12] = test system: ABCG2; assay: Therapeutic ratio of GI50 for Growth inhibition of MDCK2 cells over expressing human ABCG2 to IC50 for inhibition of human ABCG2 expressed in MDCK2 cells co-expressing GFP preincubated for 15 mins followed by pheophorbideA addition and measured after 2 hrs by flow cytometric analysis; format: toxicity, cell-based; details: dog, MDCK2 cells overexpressing human ABCG2, probe pheophorbide A; read-out: TI
[13] = test system: MDCK-II; assay: Cytotoxicity against MDCK2 cells over expressing human ABCG2 at 10 uM assessed as reduction in cell viability after 72 hrs by MTT assay; format: ADME, cell-based, Canis lupus familiaris; details: dog; how it was run: as §3
[14] = target: Multidrug resistance-associated protein 1 (Homo sapiens, UniProt P33527); assay: Inhibition of human ABCC1-mediated multidrug resistance in MDCK2 cells assessed as potentiation of doxorubicin-induced cytotoxicity by measuring half maximal reversal concentration after 72 hrs by MTT assay; format: cell-based; details: mdck-ii
[15] = target: T1, Broad substrate specificity ATP-binding cassette transporter ABCG2; assay: Inhibition of human ABCG2 expressed in MDCK2 cells co-expressing GFP preincubated for 30 mins followed by Hoechst 33342 addition and measured every 60 sec for 120 mins by fluorescence assay; format: cell-based, MDCK-II
How it was run: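 MDCK II cells transfected with human ABCG2 cDNA C-terminally fused to GFP. Hoechst 33342 added at 1 µM final. Fluorescence (ex 355, em 460 nm) read every 60 s for 120 min. Steady-state means vs log concentration fitted by 3- or 4-parameter logistic to give IC50.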

[16] = target: T3, ABCG2; assay: Inhibition of human ABCG2 expressed in MDCK2 cells co-expressing GFP preincubated for 15 mins followed by pheophorbideA addition and measured after 2 hrs by flow cytometric analysis relative to control; format: cell-based, MDCK-II; details: probe pheophorbide A, read-out: Imax
[17] = Growth inhibition of MDCK2 cells over expressing human ABCG2 after 72 hrs by MTT assay; format: ADME, cell-based, Canis lupus familiaris, MDCK-II; details: dog, MDCK2 cells overexpressing human ABCG2; how it was run: as §2

Sequence of Multidrug resistance-associated protein 1 (P33527 whole entry): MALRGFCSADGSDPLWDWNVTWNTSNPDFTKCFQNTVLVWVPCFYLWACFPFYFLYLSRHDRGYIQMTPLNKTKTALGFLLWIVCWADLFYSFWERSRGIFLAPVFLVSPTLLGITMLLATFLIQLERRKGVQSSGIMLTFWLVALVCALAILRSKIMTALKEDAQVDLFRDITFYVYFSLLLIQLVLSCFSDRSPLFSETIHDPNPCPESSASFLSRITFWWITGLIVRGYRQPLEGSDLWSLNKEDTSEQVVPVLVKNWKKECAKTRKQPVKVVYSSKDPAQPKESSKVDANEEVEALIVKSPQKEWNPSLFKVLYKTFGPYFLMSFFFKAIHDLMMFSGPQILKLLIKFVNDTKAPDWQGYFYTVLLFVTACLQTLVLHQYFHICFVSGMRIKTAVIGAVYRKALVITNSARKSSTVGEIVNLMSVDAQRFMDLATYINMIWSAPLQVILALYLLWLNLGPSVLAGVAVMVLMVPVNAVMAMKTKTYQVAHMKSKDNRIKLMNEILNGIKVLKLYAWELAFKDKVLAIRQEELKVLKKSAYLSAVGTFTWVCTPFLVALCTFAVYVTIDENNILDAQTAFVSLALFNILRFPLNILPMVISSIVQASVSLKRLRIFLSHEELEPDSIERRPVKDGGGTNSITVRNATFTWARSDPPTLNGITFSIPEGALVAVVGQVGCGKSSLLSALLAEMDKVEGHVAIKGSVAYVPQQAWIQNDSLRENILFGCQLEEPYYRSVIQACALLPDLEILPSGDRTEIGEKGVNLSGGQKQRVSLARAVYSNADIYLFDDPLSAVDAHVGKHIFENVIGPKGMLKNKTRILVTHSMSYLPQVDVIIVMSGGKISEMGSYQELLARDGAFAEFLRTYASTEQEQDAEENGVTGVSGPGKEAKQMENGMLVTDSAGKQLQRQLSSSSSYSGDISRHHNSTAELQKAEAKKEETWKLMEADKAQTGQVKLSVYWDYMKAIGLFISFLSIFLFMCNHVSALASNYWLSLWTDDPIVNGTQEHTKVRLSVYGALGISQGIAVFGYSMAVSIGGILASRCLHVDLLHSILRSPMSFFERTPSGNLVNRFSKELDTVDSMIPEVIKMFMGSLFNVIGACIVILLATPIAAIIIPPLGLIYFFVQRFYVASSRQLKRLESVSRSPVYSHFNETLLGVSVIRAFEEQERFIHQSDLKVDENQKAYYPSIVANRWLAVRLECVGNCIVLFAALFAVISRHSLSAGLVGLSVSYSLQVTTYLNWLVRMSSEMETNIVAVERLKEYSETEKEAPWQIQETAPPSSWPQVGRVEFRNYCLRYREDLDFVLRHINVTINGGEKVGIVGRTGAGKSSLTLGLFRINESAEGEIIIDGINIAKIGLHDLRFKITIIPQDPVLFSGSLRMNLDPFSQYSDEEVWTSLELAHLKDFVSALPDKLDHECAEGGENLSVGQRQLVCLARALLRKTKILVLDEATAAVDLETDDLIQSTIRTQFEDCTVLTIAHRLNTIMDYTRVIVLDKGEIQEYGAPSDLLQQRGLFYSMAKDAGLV
T2 sequence (P08183 whole entry): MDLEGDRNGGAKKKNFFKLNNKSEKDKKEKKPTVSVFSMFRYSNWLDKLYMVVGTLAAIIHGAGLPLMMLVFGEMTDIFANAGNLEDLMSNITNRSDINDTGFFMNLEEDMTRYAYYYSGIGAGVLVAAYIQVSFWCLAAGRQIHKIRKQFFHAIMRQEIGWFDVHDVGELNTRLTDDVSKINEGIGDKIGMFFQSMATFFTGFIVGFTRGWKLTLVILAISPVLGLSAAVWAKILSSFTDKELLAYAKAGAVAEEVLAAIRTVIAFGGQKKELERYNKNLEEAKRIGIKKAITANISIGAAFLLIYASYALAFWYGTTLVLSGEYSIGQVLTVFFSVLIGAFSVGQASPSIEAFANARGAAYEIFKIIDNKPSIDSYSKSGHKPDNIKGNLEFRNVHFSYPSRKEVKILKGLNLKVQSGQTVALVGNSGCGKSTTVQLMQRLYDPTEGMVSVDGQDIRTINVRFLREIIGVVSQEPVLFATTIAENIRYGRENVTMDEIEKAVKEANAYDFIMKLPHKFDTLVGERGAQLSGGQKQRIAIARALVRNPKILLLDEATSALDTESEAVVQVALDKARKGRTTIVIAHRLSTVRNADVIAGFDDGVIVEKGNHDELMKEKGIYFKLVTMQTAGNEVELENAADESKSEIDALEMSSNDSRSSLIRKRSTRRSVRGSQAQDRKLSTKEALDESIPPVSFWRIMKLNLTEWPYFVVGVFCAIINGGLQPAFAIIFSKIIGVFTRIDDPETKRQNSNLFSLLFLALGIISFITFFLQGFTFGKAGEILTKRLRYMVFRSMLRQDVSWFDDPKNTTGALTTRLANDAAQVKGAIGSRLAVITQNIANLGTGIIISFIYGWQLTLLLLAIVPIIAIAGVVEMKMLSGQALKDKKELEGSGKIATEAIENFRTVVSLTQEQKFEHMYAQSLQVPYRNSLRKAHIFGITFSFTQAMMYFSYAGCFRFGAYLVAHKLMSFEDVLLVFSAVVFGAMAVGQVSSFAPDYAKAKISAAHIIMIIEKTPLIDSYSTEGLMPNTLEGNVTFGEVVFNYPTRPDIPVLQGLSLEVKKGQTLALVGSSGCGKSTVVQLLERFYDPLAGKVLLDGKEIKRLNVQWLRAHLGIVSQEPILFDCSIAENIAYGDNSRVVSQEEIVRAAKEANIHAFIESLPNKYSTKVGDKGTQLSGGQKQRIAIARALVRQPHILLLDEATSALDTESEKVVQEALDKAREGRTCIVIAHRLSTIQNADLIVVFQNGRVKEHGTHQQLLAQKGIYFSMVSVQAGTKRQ

Structure (SMILES) | Activity [1] | fold change (FC) [2] | Activity [3] | fold change (FC) [4] | GI50 at 72 h [5] [µM] | IC50 [6] [µM] | IC50 [7] [µM] | Emax at 2 h [8] [%] | Activity [9] | selectivity ratio [10] | inhibition (INH) [11] | selectivity ratio at 2 h [12] | Activity [13] | inhibition (INH) [14] | IC50 [15] [µM] | Emax at 2 h [16] [%] | GI50 at 72 h [17] [µM]
CCc1c2c(nc3ccc(O)cc13)-c1cc3c(c(=O)n1C2)COC(=O)C3(O)CC (stereo not given) | Non-Toxic | 2 | inactive | 5 | – | – | – | – | – | – | – | – | – | – | – | – | –
COc1ccc(Nc2cc(C)nc(-c3ccccc3)n2)cc1C(F)(F)F | – | – | – | – | 10.1 | 0.544 | 7.3 | 100 | Toxic | 14 | Not Active | 15 | Toxic | Not Active | 0.598 | 83 | 8.4
Cc1cc(Nc2cccc(Cl)c2)nc(-c2ccccc2)n1 | – | – | – | – | – | 1 | 5.92 | 100 | Non-Toxic | – | Not Active | – | Non-Toxic | Not Active | 0.811 | 100 | –
Cc1cc(Nc2cccc(Br)c2)nc(-c2ccccc2)n1 | – | – | – | – | – | 0.386 | 7.14 | 100 | Non-Toxic | – | Not Active | – | Non-Toxic | Not Active | 0.892 | 83 | –
